Source: ChEMBL document CHEMBL1141179 (J Med Chem, 2005)

Assays:
[1] = target: Somatostatin receptor type 1 (Homo sapiens, UniProt P30872); assay: Inhibition of 125I-[Leu8,D-Trp22,Tyr25]SRIF-28 binding to human somatostatin receptor type 1
How it was run: (§1)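 Human sst1 or sst5 receptor stably expressed in CHO-K1 cells. 20 µm cryostat sections of cell membrane pellets were used for receptor autoradiography. IC50 (nM) came from competitive radioligand displacement. Values are mean ± SEM when N ≥ 3; otherwise mean with single values.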

[2] = target: Somatostatin receptor type 5 (Homo sapiens, UniProt P35346); assay: Inhibition of 125I-[Leu8,D-Trp22,Tyr25]SRIF-28 binding to human somatostatin receptor type 5; how it was run: as §1
Somatostatin receptor type 5, sequence (P35346 whole entry): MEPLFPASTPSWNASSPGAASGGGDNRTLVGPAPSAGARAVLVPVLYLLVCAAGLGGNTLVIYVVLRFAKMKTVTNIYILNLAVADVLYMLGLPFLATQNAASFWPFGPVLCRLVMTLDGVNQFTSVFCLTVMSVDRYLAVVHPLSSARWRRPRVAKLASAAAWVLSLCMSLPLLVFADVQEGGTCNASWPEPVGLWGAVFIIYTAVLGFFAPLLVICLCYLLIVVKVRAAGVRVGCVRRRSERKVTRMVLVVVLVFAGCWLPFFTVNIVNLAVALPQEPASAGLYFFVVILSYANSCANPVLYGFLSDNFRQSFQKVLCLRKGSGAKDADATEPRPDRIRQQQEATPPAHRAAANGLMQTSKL

[3] = target: Somatostatin receptor type 4 (Homo sapiens, UniProt P31391); assay: Inhibition of 125I-[Leu8,D-Trp22,Tyr25]SRIF-28 binding to human somatostatin receptor type 4
Somatostatin receptor type 4, sequence (P31391 whole entry): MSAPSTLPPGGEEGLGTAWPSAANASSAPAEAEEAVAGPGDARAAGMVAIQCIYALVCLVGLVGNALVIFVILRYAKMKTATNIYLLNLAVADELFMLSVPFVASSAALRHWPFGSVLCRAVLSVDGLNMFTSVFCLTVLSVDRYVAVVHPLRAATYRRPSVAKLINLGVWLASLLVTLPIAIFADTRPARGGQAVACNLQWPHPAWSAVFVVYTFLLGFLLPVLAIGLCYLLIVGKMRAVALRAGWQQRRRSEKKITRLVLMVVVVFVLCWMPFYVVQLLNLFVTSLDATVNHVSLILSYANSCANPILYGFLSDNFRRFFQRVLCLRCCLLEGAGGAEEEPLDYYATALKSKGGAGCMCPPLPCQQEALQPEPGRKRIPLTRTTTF

[4] = target: Somatostatin receptor type 2 (Homo sapiens, UniProt P30874); assay: Inhibition of 125I-[Leu8,D-Trp22,Tyr25]SRIF-28 binding to human somatostatin receptor type 2
Somatostatin receptor type 2, sequence (P30874 whole entry): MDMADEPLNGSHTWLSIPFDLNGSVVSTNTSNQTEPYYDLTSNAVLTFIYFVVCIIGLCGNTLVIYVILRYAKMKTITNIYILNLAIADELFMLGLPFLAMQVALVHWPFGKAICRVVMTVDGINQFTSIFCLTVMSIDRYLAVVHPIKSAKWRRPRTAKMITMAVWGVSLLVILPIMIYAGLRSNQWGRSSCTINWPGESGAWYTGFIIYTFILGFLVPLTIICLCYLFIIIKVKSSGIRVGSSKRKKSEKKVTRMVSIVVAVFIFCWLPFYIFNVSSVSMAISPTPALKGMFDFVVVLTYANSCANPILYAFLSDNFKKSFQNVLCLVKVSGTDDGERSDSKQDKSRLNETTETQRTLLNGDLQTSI
How it was run: (§2)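 Human sst2 or sst3 receptor stably expressed in CCL39 cells. 20 µm cryostat sections of cell membrane pellets were used for autoradiographic binding. IC50 (nM) came from competitive displacement. Values are mean ± SEM when N ≥ 3; otherwise mean with single values.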

[5] = target: Somatostatin receptor type 3 (Homo sapiens, UniProt P32745); assay: Inhibition of 125I-[Leu8,D-Trp22,Tyr25]SRIF-28 binding to human somatostatin receptor type 3; how it was run: as §2
Somatostatin receptor type 3, sequence (P32745 whole entry): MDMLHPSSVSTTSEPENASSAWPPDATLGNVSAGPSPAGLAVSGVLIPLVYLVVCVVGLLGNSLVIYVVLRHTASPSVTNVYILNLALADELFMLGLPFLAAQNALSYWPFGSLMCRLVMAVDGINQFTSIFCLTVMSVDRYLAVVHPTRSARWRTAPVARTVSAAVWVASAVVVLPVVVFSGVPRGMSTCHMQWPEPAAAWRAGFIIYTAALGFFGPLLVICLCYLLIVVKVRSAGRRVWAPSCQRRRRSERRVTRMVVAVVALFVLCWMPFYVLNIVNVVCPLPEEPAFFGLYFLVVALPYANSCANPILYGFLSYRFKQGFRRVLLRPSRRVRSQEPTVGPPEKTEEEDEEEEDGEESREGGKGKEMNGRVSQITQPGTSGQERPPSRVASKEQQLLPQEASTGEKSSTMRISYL

Somatostatin receptor type 1, sequence (P30872 whole entry): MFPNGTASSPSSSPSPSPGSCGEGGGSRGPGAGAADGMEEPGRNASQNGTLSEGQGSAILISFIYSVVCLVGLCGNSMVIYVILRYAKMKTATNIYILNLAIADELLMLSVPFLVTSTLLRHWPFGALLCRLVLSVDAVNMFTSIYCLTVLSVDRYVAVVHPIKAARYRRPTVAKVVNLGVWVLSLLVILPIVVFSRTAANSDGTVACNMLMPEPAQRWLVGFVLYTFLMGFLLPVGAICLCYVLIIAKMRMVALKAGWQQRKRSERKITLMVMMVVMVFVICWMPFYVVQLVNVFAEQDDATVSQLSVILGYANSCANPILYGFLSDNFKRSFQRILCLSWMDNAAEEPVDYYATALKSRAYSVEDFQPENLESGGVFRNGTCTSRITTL

CC(C)NCc1ccc(C[C@@H]2NC(=O)[C@@H](Cc3c[nH]c4ccccc34)NC(=O)[C@@H]3CCC(=O)NCCC(=O)NCCC[C@H](NC(=O)[C@H](Cc4ccccc4)NC(=O)[C@H]([C@@H](C)O)NC2=O)C(=O)N[C@@H](CO)C(=O)N[C@H](C(=O)O)CSSC[C@H](NC(=O)[C@@H](N)Cc2ccc(O)cc2)C(=O)N[C@@H](CCCCN)C(=O)N[C@@H](Cc2ccccc2)C(=O)N3)cc1
IC50 [1]: 64 nM | IC50 [2]: > 1000 nM | IC50 [3]: > 1000 nM | IC50 [4]: > 1000 nM | IC50 [5]: > 1000 nM

CC(C)NCc1ccc(C[C@@H]2NC(=O)[C@@H](Cc3c[nH]c4ccccc34)NC(=O)[C@@H]3CCC(=O)NCCCC(=O)NCCCC[C@H](NC(=O)[C@H](Cc4ccccc4)NC(=O)[C@H]([C@@H](C)O)NC2=O)C(=O)N[C@@H](CO)C(=O)N[C@H](C(=O)O)CSSC[C@H](NC(=O)[C@@H](N)Cc2ccc(O)cc2)C(=O)N[C@@H](CCCCN)C(=O)N[C@@H](Cc2ccccc2)C(=O)N3)cc1
IC50 [1]: 274 nM | IC50 [2]: > 1000 nM | IC50 [3]: > 1000 nM | IC50 [4]: > 1000 nM | IC50 [5]: > 1000 nM

CC(C)NCc1ccc(C[C@@H]2NC(=O)[C@@H](Cc3c[nH]c4ccccc34)NC(=O)[C@@H]3CCC(=O)NCCC(=O)NCC[C@H](NC(=O)[C@H](Cc4ccccc4)NC(=O)[C@H]([C@@H](C)O)NC2=O)C(=O)N[C@@H](CO)C(=O)N[C@H](C(=O)O)CSSC[C@H](NC(=O)[C@@H](N)Cc2ccc(O)cc2)C(=O)N[C@@H](CCCCN)C(=O)N[C@@H](Cc2ccccc2)C(=O)N3)cc1
IC50 [1]: 74 nM | IC50 [2]: > 1000 nM | IC50 [3]: > 1000 nM | IC50 [4]: > 1000 nM | IC50 [5]: > 1000 nM

CC(C)NCc1ccc(C[C@@H]2NC(=O)[C@@H](Cc3c[nH]c4ccccc34)NC(=O)[C@@H]3CCC(=O)NCCCC(=O)NCCC[C@H](NC(=O)[C@H](Cc4ccccc4)NC(=O)[C@H]([C@@H](C)O)NC2=O)C(=O)N[C@@H](CO)C(=O)N[C@H](C(=O)O)CSSC[C@H](NC(=O)[C@@H](N)Cc2ccc(O)cc2)C(=O)N[C@@H](CCCCN)C(=O)N[C@@H](Cc2ccccc2)C(=O)N3)cc1
IC50 [1]: 167 nM | IC50 [2]: > 1000 nM | IC50 [3]: > 1000 nM | IC50 [4]: > 1000 nM | IC50 [5]: > 1000 nM

CC(C)NCc1ccc(C[C@@H]2NC(=O)[C@@H](Cc3c[nH]c4ccccc34)NC(=O)[C@@H]3CCC(=O)NCCCC[C@H](NC(=O)[C@H](Cc4ccccc4)NC(=O)[C@H]([C@@H](C)O)NC2=O)C(=O)N[C@@H](CO)C(=O)N[C@H](C(=O)O)CSSC[C@H](NC(=O)[C@@H](N)Cc2ccc(O)c(I)c2)C(=O)N[C@@H](CCCCN)C(=O)N[C@@H](Cc2ccccc2)C(=O)N3)cc1
IC50 [1]: 89 nM | IC50 [2]: > 1000 nM | IC50 [3]: > 1000 nM | IC50 [4]: > 1000 nM | IC50 [5]: > 1000 nM

CC(C)NCc1ccc(C[C@@H]2NC(=O)[C@@H](Cc3c[nH]c4ccccc34)NC(=O)[C@@H]3CCC(=O)NCCCC(=O)NCC[C@H](NC(=O)[C@H](Cc4ccccc4)NC(=O)[C@H]([C@@H](C)O)NC2=O)C(=O)N[C@@H](CO)C(=O)N[C@H](C(=O)O)CSSC[C@H](NC(=O)[C@@H](N)Cc2ccc(O)cc2)C(=O)N[C@@H](CCCCN)C(=O)N[C@@H](Cc2ccccc2)C(=O)N3)cc1
IC50 [1]: 61 nM | IC50 [2]: > 1000 nM | IC50 [3]: > 1000 nM | IC50 [4]: > 1000 nM | IC50 [5]: > 1000 nM

CC(C)NCc1ccc(C[C@@H]2NC(=O)C(Cc3c[nH]c4ccccc34)NC(=O)[C@H](Cc3ccccc3)NC(=O)[C@@H](Cc3ccccc3)NC(=O)[C@H](NC(=O)[C@@H](N)Cc3ccc(O)cc3)CSSC[C@@H](C(=O)O)NC(=O)[C@@H]([C@@H](C)O)NC(=O)[C@H](Cc3ccccc3)NC(=O)[C@@H]([C@@H](C)O)NC2=O)cc1 (stereo in doubt)
IC50 [1]: 720 nM | IC50 [3]: > 1000 nM | IC50 [4]: > 1000 nM | IC50 [5]: 445 nM
